# Source: PubChem BioAssay (several laboratories)
# CRFBP-R2 agonist – agonists of CRF-BP/CRF-R2 complex, primary screen, cell-based, HEK293, calcium dye fluorescence, uHTS; calcium dye fluorescence (FLIPR); percent of saturating CRF peptide response; 350,000 compounds, 0.46% hits; activation, % at 13.2 µM;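 active = activation of at least 50%, plus an integration ratio under a set limit after plate pattern correction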;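 note: plate controls were neutral control wells without compound for no effect and CRF at EC100 for full effect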
# CRFBP-R2 block – antagonists of CRF-BP/CRF-R2 complex, primary screen, cell-based, HEK293, calcium dye fluorescence, uHTS | CRF-induced calcium fluorescence | inhibition, % at 11.8 µM | 350,000 compounds, 0.59% hits;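 active = inhibition of the ligand-induced calcium signal above about 50% at the single tested concentration, limit read from the data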
# GPR7 antag – GPR7 receptor antagonists, primary screen, cell-based, fluorescence, single concentration | 290,000 compounds, 1.1% hits | inhibition, % at 4.4 µM | GPR7-expressing cells, fluorescence antagonist assay; in the data active = inhibition above about 16%, passing the limit was not always enough;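 note: cells stimulated with the agonist NPW; 0% = agonist with vehicle and 100% = vehicle without agonist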
# zfTRPN1 agonist – zebrafish TRPN1 channel agonists, primary screen, cell-based, HEK293, calcium fluorescence. 220,000 compounds, 0.18% hits. activation, % at 3 µM. HEK293 zebrafish TRPN1-YFP, Fluo-8 calcium fluorescence; 100% = response to 87 µM carbachol. AID 1424, 2008;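 active = activation above its plate's cutoff, the mean activation of test wells on that plate plus 3 SD, cut at about 19% in these data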;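 note: 0% = DMSO alone and 100% = 87 µM carbachol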
#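 Assay system: Zebrafish TRPN1-YFP in HEK293 cells | Incubation: Dye loading 1 h at 37 °C, then 30 min room temperature | Measured by: Kinetic Fluo-8 fluorescence, ex 470-495, em 515-575 nm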
# TRPML3 agonist – human TRPML3 channel agonists, primary screen, cell-based, HEK293 TRPML3-YFP, Fluo-8 calcium fluorescence, 3 µM; Mucolipin-3 (Homo sapiens), Q8TDD5; 100% = the carbachol control signal; activation, % at 3 µM; 220,000 compounds, 0.29% hits;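 active = activation above its plate's cutoff, the mean activation of the plate's test wells plus 3 SD, cut at about 12% in these data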;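 note: 0% = DMSO only wells and 100% = carbachol wells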
# Target sequence (Q8TDD5 whole entry, looked up): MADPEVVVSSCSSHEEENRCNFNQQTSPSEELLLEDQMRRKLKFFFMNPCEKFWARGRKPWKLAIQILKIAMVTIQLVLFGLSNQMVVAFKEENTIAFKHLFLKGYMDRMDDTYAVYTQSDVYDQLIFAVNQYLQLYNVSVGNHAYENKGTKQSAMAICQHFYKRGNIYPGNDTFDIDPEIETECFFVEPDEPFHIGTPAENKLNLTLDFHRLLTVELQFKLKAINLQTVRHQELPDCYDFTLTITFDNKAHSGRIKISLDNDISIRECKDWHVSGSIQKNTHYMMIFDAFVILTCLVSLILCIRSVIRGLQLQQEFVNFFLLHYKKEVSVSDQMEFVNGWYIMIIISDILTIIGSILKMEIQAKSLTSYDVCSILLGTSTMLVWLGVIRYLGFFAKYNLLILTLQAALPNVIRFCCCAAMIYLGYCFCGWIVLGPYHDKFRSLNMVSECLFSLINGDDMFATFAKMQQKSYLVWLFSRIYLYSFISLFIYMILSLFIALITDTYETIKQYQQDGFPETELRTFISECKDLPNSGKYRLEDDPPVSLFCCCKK
#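 Test system: HEK293 cells stably carrying human TRPML3-YFP; Doses: single dose, 3 µM final nominal compound, 0.3% DMSO final; Schedule: dye loading 1 h 37 °C then 30 min ambient, 125 s read; Technique: Fluo-8 calcium fluorescence; Benchmarks: high control carbachol 87 µM, low control DMSO.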
# Numbers without * were called inactive; · = no result shown. In the library only some 2% were active in any assay of this set; here they are far more common.
SMILES,CRFBP-R2 agonist,CRFBP-R2 block,GPR7 antag,zfTRPN1 agonist,TRPML3 agonist
O=C(CSc1nnc(C2COc3ccccc3O2)o1)NC1CCCCC1 (configuration not stated),-2,54*,4,0,0
CC(O)[C@H]1CNCCN1CCc1cccc(F)c1 (some centres not stated),-1,0,·,·,·
Cn1c(N)c(C(=O)COC(=O)c2ccc(OC(F)F)cc2)c(=O)n(C)c1=O,1,-7,·,·,·
CSc1ccc(S(=O)(=O)N2c3ccccc3CC2C)cc1 (configuration not stated),1,22,-10,·,·
CC[C@@H](C)[C@@H]1CN([C@@H](CN2CCC[C@H]2CN2C(N)=NC[C@H]2CC(C)C)C(C)C)C(=N)N1CCc1ccc(Cl)c(Cl)c1,2,63*,·,·,·
CCc1ccc2c(COC(=O)C3CSC4(C)CCC(=O)N34)cc(=O)oc2c1 (configuration not stated),0,-8,·,·,·
Cc1cccc(OCCCC(=O)NC(C)c2ccccc2)c1 (configuration not stated),-2,8,-5,-2,-1
COc1cc(CNCCO)cc(Cl)c1OCc1ccc(Cl)cc1Cl,35,-122,58*,2,4
O=C(c1ccc(Cl)cc1)C1CCN(C(=O)c2ccccc2F)CC1,1,7,·,·,·
O=[N+]([O-])c1ccc(N2N=C(c3ccco3)CC2c2ccccc2)cc1 (configuration not stated),51*,-122,5,1,0
Cc1c(-n2cc(C(=O)c3cc(F)ccc3O)cc(C#N)c2=O)c(=O)n(-c2ccccc2)n1C,51*,-10,-9,3,1
Nc1nc(COC(=O)C2CC(=O)N(CCc3ccccc3)C2)nc(Nc2ccccc2)n1 (configuration not stated),-1,4,·,·,·
Cc1cc(Cl)ccc1OC(C)C(=O)Nc1cccc(S(=O)(=O)N2CCOCC2)c1 (configuration not stated),0,-7,·,·,·
CCOC(=O)CC[C@H](NC(=O)Cn1cnc2c(OCc3ccccc3)ncnc21)C(=O)OCC,0,-3,·,·,·
COC(=O)CSC1=C(C#N)C(c2ccc(Cl)cc2)C(C(=O)OC)C(=O)N1 (configuration not stated),-1,58*,-3,-2,-1
CC(C)c1ccc(/C=C(\c2nc3ccccc3[nH]2)S(=O)(=O)c2ccccc2)cc1,1,-89,28*,-1,-1
CN(C)c1ncc(S(=O)(=O)c2ccc(Cl)cc2)c(-c2ccc(Cl)cc2Cl)n1,3,56*,-22,0,1
CCOc1ccc(S(=O)(=O)N2CCN(C(=O)Cc3n[nH]c(=O)c4ccccc34)CC2)cc1,1,1,·,·,·
COc1ccc(CNCCC(c2ccc(F)cc2)c2ccc(OC)cc2)cc1 (configuration not stated),2,-29,47*,0,0
CCn1c(CNc2cccc(Cl)c2)nnc1SCc1ccccc1,-1,-49,19*,6,1
CC(=O)C1=C(O)C(=O)N(Cc2ccccc2)C1c1ccc(F)cc1 (configuration not stated),0,56*,3,·,·
CC(C)CC(=NNC(=O)c1ccncc1)c1cc(Cl)ccc1O,150*,-107,·,·,·
CC(=O)Nc1ccc(S(=O)(=O)N2CCN(c3nnnn3-c3ccccc3)CC2)cc1,0,102*,-7,1,1
CCOCCCNC(=O)C(c1ccc(Cl)cc1)N(Cc1ccc2c(c1)OCO2)C(=O)CNC(C)=O (configuration not stated),5,1,-4,1,1
CN(C)c1ccc(C=C2C(=O)OC(C)(C)OC2=O)cc1,1,52*,-2,0,1
SMILES,CRFBP-R2 agonist,CRFBP-R2 block,GPR7 antag,zfTRPN1 agonist,TRPML3 agonist
O=c1/c(=C\c2cc([N+](=O)[O-])cc([N+](=O)[O-])c2O)sc2nc3ccccc3n12,6,60*,-3,0,0
O=C(Nc1nnc(S(=O)(=O)N2CCCCC2)s1)c1ccc(Cl)cc1,13,71*,1,·,·
Nc1c2c(=O)[nH]c(O)cc2nn1-c1ccccc1,2,-1,·,·,·
COc1cc(NC(=O)CSc2nc3ccccc3n2-c2ccccc2)c(C)cc1[N+](=O)[O-],-2,55*,-10,-1,-1
CCOC(=O)c1cc2c(=O)c3cc(C)ccc3oc2nc1C,-1,67*,-15,·,·
C=CCN(c1ccccc1)S(=O)(=O)c1cccc(C(=O)OCC(=O)NCCOC)c1,-2,55*,-8,-1,0
COc1cc(CN2CCN(Cc3ccc([N+](=O)[O-])cc3)CC2)c([N+](=O)[O-])cc1OC,0,23,1,4,2
Cc1ccc(-c2cc(C(=O)N3CCCc4ccccc43)c3ccccc3n2)cc1,8,-22,-2,1,0
CC(C)Cn1c(N)c(C(=O)COC(=O)C2=COCCO2)c(=O)n(C)c1=O,4,-7,19*,3,1
Cc1cccc(N(Cc2ccccc2)C(=O)Cc2ccc(S(=O)(=O)N3CCOCC3)s2)c1,0,10,·,·,·
O=C(CSc1nnc(C2COc3ccccc3O2)o1)N1CCCCC1 (configuration not stated),0,11,-8,1,0
O=C1C(=O)N(Cc2ccccc2)C(=O)N1CCN1C(=O)c2ccccc2C1=O,-2,42,19*,0,-1
CCc1ccc(C2=NN(C(=O)CCC(=O)O)C(c3cccs3)C2)cc1 (configuration not stated),-2,-8,-12,·,·
N#CC1=C(N)Oc2cc(O)c(Cl)cc2C1c1ccccc1F (configuration not stated),192*,-195,-11,·,·
CCN(CC(=O)Nc1ccc(NC(C)=O)cc1)C(=O)c1ccc(=O)[nH]c1,1,-5,0,·,·
C#CCOCCOCCOCCNc1nc(N2CCN(C(=O)CCCCCCCCCCNC(=O)[C@H](CCCCN)n3cc(C[C@@H](C)CC)nn3)CC2)nc(N2CCN(C(=O)CCCCCCCCCCNC(=O)[C@H](CCCN=C(N)N)n3cc(C[C@@H](C)CC)nn3)CC2)n1,4,-48,·,·,·
COc1cc(/C=C/C(=O)OCC(=O)NC2CCS(=O)(=O)C2)ccc1OC(F)F (configuration not stated),-1,-5,·,·,·
O=C(COC(=O)C1CC1)NCCc1ccccc1,-2,-8,·,·,·
CCOc1cc(/C=N/NC(N)=O)ccc1OCC(=O)Nc1ccc(C)c(C)c1,0,-16,-5,0,1
Cc1ccnc(NC(=O)c2ccc(S(=O)(=O)N3CCCC3)cc2)c1,-2,10,·,·,·
Cc1ccc(NC(=O)CCn2cc(C(F)(F)F)ccc2=O)cc1,0,122*,-6,1,2
Cc1nn(C(=O)c2c(-c3ccccc3)noc2C)c(C)c1N=Nc1cc(C(F)(F)F)cc(C(F)(F)F)c1,5,53*,-6,1,0
CCOC(=O)c1ccccc1NC(=O)Cn1c(-c2nonc2N)nc2ccccc21,1,14,21*,-1,0
